Rows were chosen to be rich in hits. Some 2.9% of all compounds tested hit in one or more screens of this group.
proKLK7 act = activators of human kallikrein-7 zymogen; P49862; purified proKLK7, EDANS-DABCYL substrate fluorescence; 100% is mature enzyme control, 0% vehicle; actives 0.9% (n = 370,000); activation, % at 7 µM;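 active = activation above the mean of all tested compounds plus 3 SD, computed per campaign excluding outliers beyond control limits, cut at about 13% in these data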
Target sequence (P49862 whole entry, looked up): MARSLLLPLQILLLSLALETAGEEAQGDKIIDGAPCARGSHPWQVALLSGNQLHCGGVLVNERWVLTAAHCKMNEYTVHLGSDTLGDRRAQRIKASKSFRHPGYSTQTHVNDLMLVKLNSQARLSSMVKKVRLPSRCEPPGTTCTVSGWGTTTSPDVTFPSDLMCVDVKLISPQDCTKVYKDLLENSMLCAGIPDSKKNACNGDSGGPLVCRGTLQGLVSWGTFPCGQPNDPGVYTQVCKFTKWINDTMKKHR
AI-2 QS mod = Vibrio harveyi AI-2 quorum sensing modulation. Vibrio harveyi JMH597 AI-2 luminescence/OD600 ratio, 9 h; active compounds read low; strain lacks LuxN and CqsS sensors; 0 = neutral-control median. activity change, % at 7.5 µM. actives 0.4% (n = 300,000); in the data active = activity change below about -75%, passing the limit was not always enough; inconclusive = no clear call, values can overlap the other calls;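 note: luminescence divided by OD600 gain over 9 h not by final OD600 alone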
RanGTP-Imp inh = disruptors of Ran-importin-beta complex formation – biochemical, FRET, CFP-Ran, YFP-importin-beta, homogeneous, primary screen | cell-free CFP-Ran/YFP-importin-beta FRET ratio | inhibition, % (no concentration beside the values) | actives 1.1% (n = 300,000) | AID 2216;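 active = more than half of the replicate wells show a fall in the fluorescence ratio signal beyond about 16%, limit read from the data, passing the limit was not always enough; inconclusive = exactly half of the replicate wells pass the set limit; inactive = fewer than half of replicates pass the limit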
Runt-SMMHC FRET = blocks binding of human RUNX1 Runt domain to CBFb-SMMHC; Cerulean-Runt/Venus-CBFb-SMMHC FRET ratio 530/480, 1 h; actives 0.74% (n = 220,000); inhibition, % at 20 µM; Q01196+Q13951;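 active = mean inhibition across duplicate retests at 20 µM reaching about 50%, limit read from the data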;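 note: inhibitors lower the FRET ratio by blocking Runt binding to CBFb-SMMHC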
Runt-CBFb FRET = Runt domain-CBFb interaction inhibition; Cerulean-Runt/Venus-CBFb FRET ratio 530/480, 1 h; Q01196+Q13951; inhibition, % at 20 µM; AID 1496; actives 0.46% (n = 220,000);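 active = inhibition over about 50% at 20 µM in the single-dose screen, limit read from the data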
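Schedule: protein complex preformed 1 h, compound exposure 1 h, room temperature, dark; test system: Cerulean-labeled Runt domain protein; amount: 100 nM per protein; buffer or medium: Tris 50 mM pH 7.5, KCl, K2SO4, 0.01% BSA; read-out: loss of energy transfer signal; detection: FRET fluorescence; controls: 5 µM unlabeled CBFb as full-inhibition high control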
Wee1 stabilizer = blocks degradation of human Wee1 kinase | P30291 | HeLa Luc-Wee1K328M stability, luciferase luminescence; 100% = proteasome inhibitor MG132 effect | reporter increase, % at 5 µM | actives 1.2% (n = 220,000) | AID 1321;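 active = activation above the mean of all tested compounds plus 3 SD, set per screening run, cut at about 8.8% in these data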;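 note: cells exposed to compound for 20 h before luminescence read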
A number is an active result; - = inactive; ? = inconclusive; . = no result given.

SMILES	proKLK7 act	AI-2 QS mod	RanGTP-Imp inh	Runt-SMMHC FRET	Runt-CBFb FRET	Wee1 stabilizer
Cc1noc(C)c1CSc1nnc2cc(C)c3ccccc3n12	.	-	-	-	-	.
COc1ccc(CN2C(=O)NC3(CCCCCC3)C2=O)cc1F	-	-	-	-	-	.
Cc1nc2ccc(NC(=O)N3CCOCC3)cc2s1	-	-	?	-	-	10
Cc1ccc(S(=O)(=O)c2c(N)n(Cc3ccco3)c3nc4ccccc4nc23)cc1	-	-	?	.	-	-
CCOC(=O)C1(CCOc2ccccc2)CCN(Cc2cccc3nonc23)CC1	-	-	-	-	-	-
N#C/C(=C\c1c(N2CCC(C(N)=O)CC2)nc2ccccn2c1=O)C(=O)NCc1ccco1	-	-	-	107	128	-
O=C(/C=C/c1c[nH]c2ccccc12)c1cccc2ccccc12	-	-	16.8	-	-	-
COc1ccc(CNC(=O)c2ccc(=O)oc2)cc1OC	-	-	-	-	-	9.4
CCOC(=O)[C@]12CCCC=C1N(Cc1ccccc1)C(=O)[C@H](CC(=O)NCc1ccc(C)o1)C2	-	.	.	.	.	.
CCOC(=O)C1CCN(C(=O)Cn2nc(CC)n3cccc3c2=O)CC1	-	-	-	.	.	.
CC1(C)CC(=O)c2cnc3c(C#N)cnn3c2C1	-	-	115	-	-	-
Cc1ccsc1CN(C)Cc1nc(C2CC2)no1	-	-	-	-	-	-
Cc1cccn2c(=O)c3cc(C(=O)N4CCN(Cc5ccccc5)CC4)sc3nc12	-	.	.	.	.	.
c1ccc(-c2cccc(-c3ccccn3)n2)nc1	.	-89.0	-	-	-	-
Cc1cc(=O)oc2cc(NC(=O)C(C)N3C(=O)C4CCCCC4C3=O)ccc12 (configuration not stated)	-	.	.	.	.	.
Cc1[nH]c2ccccc2c1C(=O)COC(=O)c1ccc([N+](=O)[O-])s1	-	-128	-	-	-	-
CCc1nc2ccccc2c(C(=O)OCC(=O)NCCCN2CCCC2=O)c1C	-	-	-	-	-	-
Cc1ccc(C)c(NC(=O)CN(C)C(=O)c2ccc3[nH]c4c(c3c2)CC(C)CC4)c1 (configuration not stated)	-	.	26	.	.	.
CCn1c(CSc2nccn2C)nc2cc(C(=O)O)ccc21	.	-	-	53	-	-
Cc1n[nH]c(=O)c2c(NC(=O)CSc3ccc(Br)cc3)oc(C)c12	-	-	-	.	.	.
CCCN1CCc2c(sc(NC(=O)Cc3ccc(F)cc3)c2C(N)=O)C1	-	-	133	.	.	.
Cc1ccc2cc(C#N)c(N3CCCN(S(=O)(=O)c4ccccc4)CC3)nc2c1	-	-	?	-	-	-
Cc1cc(CN(C)Cc2c(C(=O)N3CCCCCCC3)nc3ccc(Cl)cn23)n[nH]1	-	-	-	-	-	9.3
CCOc1cc(C2Nc3ccccc3C(=O)N2c2ccccc2OC)ccc1O (configuration not stated)	-	-	-	-	-	-
COc1ccc(C#Cc2ccc3c(c2)c(=O)c2ccccc2n3C)cc1	-	-	84	.	.	.
SMILES	proKLK7 act	AI-2 QS mod	RanGTP-Imp inh	Runt-SMMHC FRET	Runt-CBFb FRET	Wee1 stabilizer
Cn1c(=O)c(-c2ccccc2)c(O)c2ccccc21	-	-	-	-	-	-
C=C(C)Cc1c(C)c(C#N)c2[nH]c3ccccc3n2c1=O	-	-	42	.	.	.
COc1cc2cc(C(=O)Nc3ccccc3)c(N)nc2cc1OC	-	-	29.1	-	-	-
O=C(NC(=S)Nc1ccc(CN2CCOCC2)cc1)c1ccco1	-	-	-	-	-	10
O=C(/C=C/c1cccs1)N1CCN(Cc2ccc3c(c2)OCO3)CC1	-	-	-	-	-	-
Cn1c(=O)c(-c2ccccc2)cc2ccccc21	-	.	.	.	.	.
Cc1c(N2CCCC2)cc2c(c1NC(=O)c1ccccc1Cl)C(C)(C)CC2(C)C	-	-	-	-	-	-
Nc1nc(-c2ccc([N+](=O)[O-])cc2)cc(=O)[nH]1	-	.	.	.	.	.
CC(C)(C)NC(=O)c1cc2c(ccc3ccccc32)oc1=O	-	-	-	.	.	.
CCCC(=O)Nc1nn(C)c2nc3cc(C)ccc3cc12	.	-	-	-	-	.
N=c1c(S(=O)(=O)c2ccc(Cl)cc2)cc2c(=O)n3ccccc3nc2n1CC1CCCO1 (configuration not stated)	.	-	112	.	.	.
Cc1noc(C)c1NC(=O)N(C)C[C@@H]1Oc2ccc(NC(=O)C3CCCCC3)cc2C(=O)N([C@@H](C)CO)C[C@H]1C	-	.	.	.	.	.
Cc1ccc(NC(NC(=O)OCCn2c([N+](=O)[O-])cnc2C)C(Cl)(Cl)Cl)cc1 (configuration not stated)	.	-	18	-	-	-
C[C@@H]1CN([C@H](C)CO)C(=O)CCCn2nncc2CO[C@@H]1CN(C)S(=O)(=O)c1ccc2c(c1)OCCCO2	-	.	.	.	.	.
COc1ccc(C(=O)/C=C/Nc2ccc(S(=O)(=O)Nc3nc(C)cc(C)n3)cc2)c(OC)c1	-	-	-	81.2	-	-
O=C(N/N=C/C=C/c1ccc2c(c1)OCO2)C(O)c1ccccc1 (configuration not stated)	-	-	-	-	-	-
CCN(CC)C(=O)COc1ccc2oc(C)c(C(=O)OC)c2c1	-	.	.	-	-	-
CCCCNC(=O)CNC(=S)N(Cc1ccccc1F)C1CCCCC1	-	-	-	-	-	9.1
Cc1cccn2c(=O)c3cc(C(=O)NCCc4ccccc4)c(=N)n(CC4CCCO4)c3nc12 (configuration not stated)	-	-	181	.	.	.
Cc1ccc2nc(N3CCN(C)CC3)c(C#N)cc2c1	-	-	-	-	-	-
O=C(Cn1c(=S)[nH]c2ccccc2c1=O)NCCc1ccccc1	-	-	-	-	-	9.5
COc1cccc2[nH]c3ccccc3c(=O)c12	.	-	127	.	.	.
Cc1ccc2nc3c(cc(S(=O)(=O)c4ccccc4)c(=N)n3C3CCCC3)c(=O)n2c1	-	.	.	.	.	.
COc1ccc(Oc2coc3cc(O)ccc3c2=O)cc1	-	-94	-	.	.	.
Cc1nccn1-c1c2c(c(C#N)c3nc4ccccc4n13)CCCC2	-	.	.	.	.	.
COc1ccc(C(=O)NCC2CCN(C(=O)C(=O)c3cc4ccccc4o3)CC2)cc1	-	.	.	.	.	.
COCCCNC(=O)c1cccc2c(-c3ccnn3C)coc12	-	.	.	.	.	.
Cc1nc2ccc(NC(=O)NC(=O)c3c(Cl)cccc3Cl)cc2o1	-	-	-	-	-	10

Compound activity as filed in PubChem.
